Our source for the Ki, Change and ED50 values is ChEMBL document CHEMBL1126266, “Dopaminergic and serotonergic activities of imidazoquinolinones and related compounds” (J Med Chem, 1992).

Test [1] has as its target T1, D(2) dopamine receptor (Rattus norvegicus, UniProt P61169). In words: Ability to displace [3H]raclopride from dopamine receptor D2 in rat striatal homogenates. Summed up:
(§1)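 Rat striatal homogenate (1:300) incubated with [3H]raclopride (80 Ci/mmol) 1 h at room temperature. Filtered over PEI-pretreated filters, rinsed with 50 mM Tris pH 7.4, counted by liquid scintillation. Nonspecific binding with 1 μM haloperidol. IC50 by log-probit analysis from at least four concentrations in triplicate; Ki calculated from IC50.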

In test [2] the test system is Rattus norvegicus. Nature of the test: Percent change in DOPA levels in rat brain following 1 mg/kg administration. In kind it is functional. Summed up: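 Upjohn CF-1 rats given drug or vehicle sc. Fifteen minutes later, m-hydroxybenzylhydrazine 100 mg/kg ip was given as decarboxylase inhibitor. Control and test groups (n = 6 each) compared by unpaired t test.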

Test [3] has as its system Rattus norvegicus. In words: Percent change in 5-HTP levels in rat brain following 1 mg/kg administration.
Test [4] in a line: Dose required to reduce neuronal firing of DA cells by 50%. In kind it is functional. Summed up: (§2)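 Male Sprague-Dawley rats (280-330 g) anesthetized with chloral hydrate 400 mg/kg ip. Extracellular recording from substantia nigra pars compacta neurons (action potential >2.5 ms), site verified histologically. Drug in distilled water given iv via femoral vein. Firing rate measured by integrated ratemeter.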

For test [5], the species on record is Rattus norvegicus. In words: Dose required to reduce neuronal firing of dopaminergic cells by 50%. The class given is functional. The method in brief: as §2
The target of test [6] is T1, D(2) dopamine receptor. Nature of the test: Compound was evaluated for its ability to displace [3H]raclopride from dopamine receptor D2 in rat striatal homogenates. Summed up: as §1
The species named for test [7] is Rattus norvegicus. Nature of the test: Dose required to reduce neuronal firing of serotonergic cells by 50%. The class given is functional. The method in brief:
(§3)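 Male Sprague-Dawley rats (280-330 g) under chloral hydrate 400 mg/kg ip. Extracellular recording from dorsal raphe neurons (biphasic spikes, about 0.8–2.5 spikes/s), location confirmed by dye deposit. Drug in distilled water given iv via femoral vein.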

Test [8] addresses T1, D(2) dopamine receptor. In words: Compound was evaluated for its ability to displace [3H]raclopride from Dopamine receptor D2 in rat striatal homogenates. Summed up:
as §1

For test [9], the target named is T2, 5-hydroxytryptamine receptor 1A (Homo sapiens) (UniProt P08908).
T2 sequence (whole entry): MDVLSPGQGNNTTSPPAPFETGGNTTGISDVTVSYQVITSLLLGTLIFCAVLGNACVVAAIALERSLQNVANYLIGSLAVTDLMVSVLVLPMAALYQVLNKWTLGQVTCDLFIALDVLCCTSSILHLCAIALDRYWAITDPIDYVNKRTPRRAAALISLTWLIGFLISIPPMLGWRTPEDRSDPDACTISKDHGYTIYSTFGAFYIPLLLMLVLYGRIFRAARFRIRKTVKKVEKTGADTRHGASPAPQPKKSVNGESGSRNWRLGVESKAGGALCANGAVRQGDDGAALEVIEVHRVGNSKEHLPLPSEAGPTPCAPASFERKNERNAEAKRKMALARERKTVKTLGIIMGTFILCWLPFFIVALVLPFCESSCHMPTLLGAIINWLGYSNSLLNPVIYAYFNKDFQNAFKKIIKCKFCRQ
Nature of the test: Dose required to reduce neuronal firing of 5-HT1A cells by 50%. The class given is functional. Summed up:
as §3

The term Ki denotes the equilibrium dissociation constant of an inhibitor or competing ligand from its target. Higher therefore signals lower affinity. By ED50 is commonly meant the dose at which the effect has come halfway, by size or by number of responders. A lower ED50 goes with greater potency.

T1 sequence (P61169 whole entry): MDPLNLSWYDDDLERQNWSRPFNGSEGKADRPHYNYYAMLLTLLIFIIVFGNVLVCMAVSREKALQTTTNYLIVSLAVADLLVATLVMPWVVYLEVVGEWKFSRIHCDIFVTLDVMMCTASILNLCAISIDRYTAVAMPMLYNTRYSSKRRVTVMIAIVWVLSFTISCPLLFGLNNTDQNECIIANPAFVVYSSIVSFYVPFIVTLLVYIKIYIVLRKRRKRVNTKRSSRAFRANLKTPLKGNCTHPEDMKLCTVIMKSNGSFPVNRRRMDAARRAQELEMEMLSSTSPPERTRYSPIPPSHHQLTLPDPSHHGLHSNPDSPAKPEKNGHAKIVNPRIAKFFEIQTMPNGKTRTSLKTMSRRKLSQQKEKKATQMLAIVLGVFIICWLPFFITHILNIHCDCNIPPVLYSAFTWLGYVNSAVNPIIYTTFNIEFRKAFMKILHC

On D(2) dopamine receptor [1], `C=CCN(CC=C)C1Cc2cccc3nc(O)n(c23)C1` (stereo not drawn) registered a Ki of over 10000 nM.

For the compound `CCCN(CCC)C1Cc2cccc3c2N(CCC3)C1` (stereo not drawn), the affinity at D(2) dopamine receptor [1] corresponds to a Ki of 35 nM.

Turning to `CCCN(CCC)C1Cc2cccc3c2N(CC(=O)N3)C1.Cl` (stereo not drawn), the Ki at D(2) dopamine receptor [1] is 30 nM. Also, the Change in the test with Rattus norvegicus [2] was -52%; in the test on Rattus norvegicus [3], 16%. This compound also gave an ED50 in test [4] of 0.039 mg/kg.

For the compound `CN1CCc2cccc3c2[C@H]1Cc1ccc(O)c(O)c1-3` [APOMORPHINE], the figures for the Change in the test on Rattus norvegicus [2] and in the test on Rattus norvegicus [3] were -55% and 4%, respectively.

For `Br.CCCN(CCC)[C@@H]1Cc2cccc3nc(O)n(c23)C1`, the ED50 in the test listed under Rattus norvegicus [5] was 1.4 µg/kg; in the test listed under Rattus norvegicus [7], 0.107 mg/kg. Also, affinity on D(2) dopamine receptor [6] was put at a Ki of 68 nM. In addition, the Change in the test with Rattus norvegicus [2] is -50%; with Rattus norvegicus [3], -1.2%.

Regarding `CCCN(CCC)C1Cc2cccc3c2N(C1)C(=O)CN3` (stereo not drawn), on D(2) dopamine receptor [1], the Ki stood at 80 nM. The Change was -37% with Rattus norvegicus [2] and -32% with Rattus norvegicus [3].

On D(2) dopamine receptor [1], `CCCN(CCC)C1Cc2cccc3[nH]c(=O)c(=O)n(c23)C1.Cl` (stereo not drawn) had a Ki of 150 nM. For the same compound, the Change in the test with Rattus norvegicus [2] is reported as -37%; with Rattus norvegicus [3], 6%. In test [4], this compound yielded an ED50 of 0.088 mg/kg.

As to `Oc1nc2cccc3c2n1CC(NCC1CC1)C3` (stereo not drawn), the affinity on D(2) dopamine receptor [1] corresponds to a Ki of 4000 nM.

In turn, `CCCCN(CCCC)C1Cc2cccc3nc(O)n(c23)C1` (stereo not drawn) registered an inhibitory constant (Ki) on D(2) dopamine receptor [1] of over 10000 nM.

With `CCCN(CCC)C1Cc2cccc3nc(C)n(c23)C1` (stereo not drawn), the Ki at D(2) dopamine receptor [8] is over 1000 nM.

Compound `CCCN(CCC)C1Cc2cccc3c2N(C1)C(=O)CC3` (stereo not drawn) returned a Ki at D(2) dopamine receptor [1] of 83 nM. Moreover, the Change with Rattus norvegicus [2] was -41%; in the test with Rattus norvegicus [3], -48%.

On to `CCCN(CCC)C1Cc2cccc3ccc(=O)n(c23)C1` (stereo not drawn), for which the Ki at D(2) dopamine receptor [1] was found to be 315 nM. For the same compound, the Change in the test with Rattus norvegicus [2] is recorded as -40%; with Rattus norvegicus [3] it was -18%.

`CCCN(CCC)C1Cc2cccc3c2n(c(=O)n3C)C1` (stereo not drawn) registered a Ki on D(2) dopamine receptor [6] of 924 nM.

Regarding `CCCN(CCC)C1Cc2cccc3nc(S)n(c23)C1` (stereo not drawn), the Ki at D(2) dopamine receptor [1] turned out to be 40 nM. The Change is -38% in the test with Rattus norvegicus [2] and -7% in the test with Rattus norvegicus [3].

In the case of `CCCNC1Cc2cccc3nc(O)n(c23)C1.Cl` (stereo not drawn), the Ki at D(2) dopamine receptor [1] was 1040 nM. The values for the ED50 in [9] and in [4] were 0.65 mg/kg and 0.036 mg/kg, respectively.

In the case of `CCCN(CCC)C1Cc2cccc3c2N(C1)C(=O)C3` (stereo not drawn), at D(2) dopamine receptor [1], the Ki was 1080 nM. Besides, the results for the Change in the test on Rattus norvegicus [2] and with Rattus norvegicus [3] were -53% and -11%, respectively.

The compound `CCCN(CCC)C1Cc2cccc3nc(O)n(c23)C1.Cl` (stereo not drawn) showed a Ki on D(2) dopamine receptor [1] of 207 nM. Besides, the Change in the test on Rattus norvegicus [2] is reported as -34%; in the test with Rattus norvegicus [3], 12%. Further, the ED50 in test [9] was 0.34 mg/kg; in test [4], 0.005 mg/kg.

`CCCN(CCC)C1Cc2cccc3c2N(C1)C(=O)OC3.Cl` (stereo not drawn) had a Ki at D(2) dopamine receptor [1] of 292 nM. The Change was -36% in the test on Rattus norvegicus [2] and -13% with Rattus norvegicus [3].

As for `CCCN(CCC)C1Cc2cccc3c2N(C1)C(=O)CO3.O=C(O)/C=C/C(=O)O` (stereo not drawn), the figures for the Change in the test with Rattus norvegicus [2] and in the test with Rattus norvegicus [3] were -18% and -12%, respectively.

For the compound `NC1Cc2cccc3nc(O)n(c23)C1` (stereo not drawn), on D(2) dopamine receptor [1], the Ki was over 10000 nM.

Compound `CCCN(CCC)C1Cc2cccc3ccn(c23)C1.O=C(O)/C=C/C(=O)O` (stereo not drawn) came in with a Ki at D(2) dopamine receptor [1] of 210 nM. The Change is given as -29% in the test with Rattus norvegicus [2] and -14% with Rattus norvegicus [3]. Further, the ED50 in test [4] stood at 0.083 mg/kg.

With `Oc1nc2cccc3c2n1CC(N(CC1CC1)CC1CC1)C3` (stereo not drawn), the Ki at D(2) dopamine receptor [1] turned out to be 7730 nM.

Turning to `CCCN(Cc1ccccc1)C1Cc2cccc3[nH]c(=O)n(c23)C1` (stereo not drawn), affinity on D(2) dopamine receptor [1] was put at a Ki of 1910 nM.

In the case of `CN(C)C1Cc2cccc3nc(O)n(c23)C1` (stereo not drawn), on D(2) dopamine receptor [1], the Ki is over 10000 nM.

`CCCN(CCC)C1Cc2cccc3c2N(C1)C(=O)NC3` (stereo not drawn) displayed a Ki at D(2) dopamine receptor [1] of over 1000 nM. Further, the results for the Change in the test on Rattus norvegicus [2] and in the test with Rattus norvegicus [3] were -13% and -45%, respectively. The ED50 in test [9] turned out to be 0.0034 mg/kg; in test [4], 0.212 mg/kg.

As for `CCCCNC1Cc2cccc3[nH]c(=O)n(c23)C1` (stereo not drawn), at D(2) dopamine receptor [6], the Ki is over 10000 nM.

For `CCCN(CCC)C1Cc2cccc3c2N(CC3)C1.O=C(O)/C=C/C(=O)O` (stereo not drawn), at D(2) dopamine receptor [1], the Ki was over 1000 nM. For the same compound, the Change in the test with Rattus norvegicus [2] is recorded as -33%; in the test on Rattus norvegicus [3] it was -13%.

Consider `C=CCNC1Cc2cccc3nc(O)n(c23)C1` (stereo not drawn), for which the Ki at D(2) dopamine receptor [1] came to 363 nM.

Compound `CCCN(CCC)[C@H]1Cc2cccc3nc(O)n(c23)C1.Cl` came in with a Ki at D(2) dopamine receptor [6] of over 1000 nM. Further, the Change in the test on Rattus norvegicus [2] is listed as 0.3%; in the test on Rattus norvegicus [3] it was 6.4%. The same compound yielded an ED50 in test [4] of over 1 mg/kg.

As to `CCCCN(CCC)C1Cc2cccc3nc(O)n(c23)C1` (stereo not drawn), the Ki on D(2) dopamine receptor [1] worked out at 167 nM.

The compound `CCCN(CCC)C1Cc2cccc3ncn(c23)C1` (stereo not drawn) showed a Ki on D(2) dopamine receptor [1] of over 1000 nM. Further, the Change is reported as -12% in the test with Rattus norvegicus [2] and -7% with Rattus norvegicus [3]. For the same compound, it took a dose of 0.219 mg/kg to reach the 50% effect level in [4] (ED50).

On D(2) dopamine receptor [1], `CCCN(CCC)C1Cc2cccc3nc(SC)n(c23)C1` (stereo not drawn) returned a Ki of over 1000 nM.

At D(2) dopamine receptor [1], `CCCN(CCC)C1Cc2cccc3c2N(C1)C(=O)C3=O` (stereo not drawn) had a Ki of over 1000 nM. Besides, the Change in the test with Rattus norvegicus [2] is -46%; in the test with Rattus norvegicus [3], -7%.

In turn, `CCCN(CCC)C1Cc2cccc3oc(=O)n(c23)C1` (stereo not drawn) yielded a Ki on D(2) dopamine receptor [1] of 899 nM. Moreover, the Change in the test with Rattus norvegicus [2] is -27%; in the test on Rattus norvegicus [3] it was -6%.
